# Screens as filed in PubChem BioAssay.
# An excerpt weighted towards active compounds, which were near 3.5% of everything screened.
# MrgX1 antag: antagonists of human MrgX1 receptor, primary screen, HEK293 cells, Fluo-4 calcium flux | Mas-related G-protein coupled receptor member X1 (Homo sapiens), Q96LB2 | BAM8-22 antagonism; active compounds read low | B-score at 10 µM | actives 1.3% (n = 310,000);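 active = calcium-response B-score plate-corrected more than 3 library SD below zero, starting fluorescence within 5 deviations, no agonist response on first addition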;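 note: peak minus trough fluorescence over baseline after final BAM8-22 challenge near maximal dose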
# Target sequence (Q96LB2 whole entry, looked up): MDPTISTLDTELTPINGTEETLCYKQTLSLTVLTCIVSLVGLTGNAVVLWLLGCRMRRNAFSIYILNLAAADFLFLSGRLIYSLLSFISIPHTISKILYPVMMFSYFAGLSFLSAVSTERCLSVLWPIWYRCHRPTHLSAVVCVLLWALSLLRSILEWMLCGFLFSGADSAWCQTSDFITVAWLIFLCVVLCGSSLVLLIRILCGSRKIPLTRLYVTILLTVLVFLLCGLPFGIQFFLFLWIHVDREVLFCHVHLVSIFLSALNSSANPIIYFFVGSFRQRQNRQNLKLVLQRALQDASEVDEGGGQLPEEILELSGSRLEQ
# RGS4 act: RGS4 potentiators or activators, primary screen, cell-based, HEK293 M3R inducible RGS4, calcium flux | carbachol calcium flux Fluo4; active compounds read low | B-score at 10 µM | actives 0.92% (n = 310,000) | AID 463111, 2010;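 active = B-score of the integrated calcium signal more than 4 SD below the library mean, with starting fluorescence not abnormally high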;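 note: negative B-score means reduced calcium response which marks RGS4 activation or potentiation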
#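 Assay system: Inducible-RGS4 HEK293 cells carrying M3 receptor | Schedule: Compound preincubation 20 min at room temperature before agonist | Signal: Kinetic calcium fluorescence imaging with Fluo4-AM dye, 2 µM | Read-out basis: B score from integrated fluorescence ratio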
# RGS4 inh: RGS4 inhibitors, primary screen, cell-based, HEK293 M3R inducible RGS4, calcium flux | AID 463165, 2010 | Fluo-4 calcium flux; active compounds read high; triggered by carbachol at its EC20 | B-score at 10 µM | Regulator of G-protein signaling 4 (Homo sapiens), P49798 | actives 0.45% (n = 310,000);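 active = B-score, a plate-corrected calcium signal, over three deviations above library mean, with baseline fluorescence within five deviations of library mean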;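 note: RGS4 expression induced by doxycycline in cells with stable M3 receptor; B-score is computed from the integrated fluorescence ratio over baseline after carbachol; higher B-score means a larger calcium signal and so more RGS4 inhibition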
# Target sequence (P49798 whole entry, looked up): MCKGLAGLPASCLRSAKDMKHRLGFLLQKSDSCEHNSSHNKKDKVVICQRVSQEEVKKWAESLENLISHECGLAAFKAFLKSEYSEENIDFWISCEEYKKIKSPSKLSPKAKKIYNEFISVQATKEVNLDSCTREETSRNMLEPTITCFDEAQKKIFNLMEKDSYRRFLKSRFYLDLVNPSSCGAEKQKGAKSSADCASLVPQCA
# MrgX1 allo act: positive allosteric modulators of MrgX1, primary screen, HEK293 cells, Fluo-4 calcium flux | FDSS; active compounds read high | B-score at 10 µM | actives 0.63% (n = 310,000) | AID 588675, 2011;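 active = plate-corrected calcium response at least 3 library SD above typical, normal starting fluorescence, not activating the receptor alone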;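 note: compound read alongside a low EC10 to EC30 dose of BAM8-22 agonist; peak minus trough fluorescence over baseline measured at the second addition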
# MrgX1 agonist: agonists of human MrgX1 receptor, primary screen, HEK293 cells, Fluo-4 calcium flux; Mas-related G-protein coupled receptor member X1 (Homo sapiens), Q96LB2; Fluo-4 calcium fluorescence, agonist mode; active compounds read high; B-score at 10 µM; actives 0.44% (n = 310,000); AID 588627, 2011;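 active = calcium response B-score plate-corrected fluorescence ratio at least 3 library SD, with starting fluorescence B-score inside 5 SD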
#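 times = overnight plating, then 30 min 37 °C plus 30 min room-temperature dye loading | assay system = stable human MrgX1 HEK293 cell line | input = fifteen thousand cells per well | signal = kinetic calcium dye fluorescence, Fluo-4 NW | dosing = compound delivered in addition one of three | read-out = B-scored fluorescence response ratio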
# MrgX1 ant reconf: MrgX1 receptor antagonists, duplicate retest, confirmation, HEK293 cells, Fluo-4 calcium flux; AID 602420, 2012; actives 19% (n = 2,300); shares compounds with MrgX1 antag; BAM8-22 calcium flux; active compounds read low; remaining BAM8-22 calcium response % of control (active compounds read low), % at 10 µM;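 active = remaining agonist calcium response no higher than 100% minus 3 SD of agonist-only control wells, with starting fluorescence near control levels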;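 note: agonist BAM8-22 given at a near maximal EC90 to ECmax level; peak minus minimum fluorescence divided by baseline after agonist addition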
# HEK293 Ca flux: nonspecific calcium signal in parental HEK293, confirmation, counter-screen for MrgX1 antagonist project, parental HEK293 cells, Fluo-4 calcium flux | Fluo-4 calcium fluorescence, FDSS | shares compounds with MrgX1 antag | actives 2% (n = 4,000) | fluorescence ratio F(max-min)/F0 at 10 µM;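 active = duplicate-averaged calcium fluorescence ratio at least three times the standard deviation of buffer wells, a nonspecific response in parental cells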
# HEK293 Ca counter: calcium response in parental HEK293 cells, primary screen, counter-screen for MrgX1 allosteric activator project, cell-based, Fluo-4 calcium flux, duplicate; shares compounds with MrgX1 antag; Fluo-4 fluorescence ratio; active compounds read high; fluorescence ratio F(max-min)/F0 at 10 µM; actives 0.4% (n = 4,000); AID 624114, 2012;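 active = calcium fluorescence ratio, averaged over duplicates, at least 3 SD of the buffer-well ratio, meaning a nonspecific response in receptor-free cells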;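 note: untransfected parental HEK293 lacking MrgX1 used as counterscreen for MrgX1 allosteric activators; fluorescence change taken during the second addition on a kinetic imager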
# HEK293 Ca cntr2: calcium response in parental HEK293 cells, primary screen, counter-screen for MrgX1 agonist project, cell-based, Fluo-4 calcium flux, duplicate, agonist mode; Fluo-4 calcium fluorescence (FDSS); active compounds read high; actives 8.7% (n = 4,000); fluorescence ratio F(max-min)/F0 at 10 µM; shares compounds with MrgX1 antag;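 active = calcium fluorescence ratio at least three times the spread of buffer wells, meaning a non-specific response in parental cells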
# Starred values were filed as active, the others as inactive; i = inactive; · = no result given.
SMILES,MrgX1 antag,RGS4 act,RGS4 inh,MrgX1 allo act,MrgX1 agonist,MrgX1 ant reconf,HEK293 Ca flux,HEK293 Ca counter,HEK293 Ca cntr2
CCN(CCO)c1nc(NCc2ccccc2)c2cnn(C)c2n1,i,i,i,i,i,·,·,·,·
Cc1ccc(Cl)c(OCC(=O)Nc2sc(C)c(C)c2C#N)c1,-7.9*,i,i,i,i,i,i,i,i
CCOC(=O)C1CCN(C(=O)c2cc3cc(F)ccc3[nH]2)CC1,i,i,i,i,i,·,·,·,·
N#CC1=C(N)Oc2c(oc(CO)cc2=O)C1c1ccsc1 (stereo not given),i,i,i,i,i,·,·,·,·
CCN1C(=O)CS/C1=N\S(=O)(=O)c1ccc(Cl)cc1,i,i,i,i,i,·,·,·,·
CN(c1ccccc1)S(=O)(=O)c1cccc(NC(=O)CC(C)(C)C)c1,i,i,i,i,i,·,·,·,·
CC(C)(C)c1ccc(OCCC(=O)NNC(=O)c2ccncc2)cc1,i,i,i,i,i,·,·,·,·
COC(=O)c1ccc(COc2ccccc2/C=C(\C#N)C(=O)NC(C)C)cc1,i,i,i,i,i,·,·,·,·
CC(=O)NC(CC(=O)OCc1ccc([N+](=O)[O-])cc1)c1ccccc1 (stereo not given),i,i,i,i,i,·,·,·,·
O=C(O)Cc1sc(NC2CCCCC2)nc1-c1ccc(Cl)cc1,-9.6*,i,i,i,i,82%*,i,i,i
C=CCN(CC=C)C(=O)c1ccc(OC2CCN(S(=O)(=O)N(C)C)CC2)cc1,i,i,i,i,i,·,·,·,·
CCCc1nnc(NC(=O)CCC(=O)NC2CCCc3ccccc32)s1 (stereo not given),i,i,i,i,i,·,·,·,·
CCOc1ccc(-c2[nH]ncc2-c2csc(C)n2)c(O)c1,i,i,i,i,i,·,·,·,·
C=CCN1C(=O)c2cccc3c(Br)ccc(c23)C1=O,-7.6*,i,i,i,i,i,i,i,i
c1cn2c(NC3CCCCC3)c(-c3ccc(SC4CCCCC4)cc3)nc2cn1,i,i,i,i,i,·,·,·,·
O=[N+]([O-])c1ccc(N/N=C\c2cccnc2)nc1,i,i,i,i,i,·,·,·,·
CC(C)(C)c1ccc(OCCC(=O)OCC(=O)NC2CCS(=O)(=O)C2)cc1 (stereo not given),-5.3*,i,i,i,i,i,i,i,i
Cc1nn(C)c(C)c1NS(=O)(=O)c1cccc(Br)c1,-4.7*,i,i,i,i,i,i,i,i
C=CCN1C(=O)c2cccc3c(N4CCCCC4)ccc(c23)C1=O,i,i,i,i,i,·,·,·,·
CCc1ccc2nc(SCC(=O)Nc3nnc(C)s3)c(C)cc2c1,-6.2*,i,i,i,i,83%*,i,i,i
Cc1cc(Nc2ccccc2C(=O)O)n(-c2ccc([N+](=O)[O-])cc2)n1,i,i,i,i,i,·,·,·,·
COc1ccc(-c2csc(NC(=O)c3ccccc3Br)c2C(=O)O)cc1,i,i,i,i,i,·,·,·,·
Cc1nc2cc(C)c(C)cc2s1,i,i,i,i,i,·,·,·,·
CC(=O)Nc1cccc(NC(=O)Nc2cccc(Cl)c2C)c1,-5.5*,i,i,i,i,i,i,i,i
CCCCCNCc1ccc(Cl)cc1,i,i,i,i,i,·,·,·,·
SMILES,MrgX1 antag,RGS4 act,RGS4 inh,MrgX1 allo act,MrgX1 agonist,MrgX1 ant reconf,HEK293 Ca flux,HEK293 Ca counter,HEK293 Ca cntr2
COc1ccc(N2CC(C(=O)Nc3ccccc3N3CCCC3)CC2=O)c(OC)c1 (stereo not given),-5.8*,i,i,i,i,i,i,i,i
Cc1nc(C(F)(F)F)ccc1C(=O)Nc1ccccc1N1CCOCC1,i,i,i,i,i,·,·,·,·
COc1ccc(C2(C)NC(=O)N(CC(=O)Nc3cccnc3Cl)C2=O)cc1 (stereo not given),i,i,i,i,i,·,·,·,·
CCOC(=O)N1CCC(=NNC(=O)NC2CCCCC2)CC1,-21*,i,i,i,i,i,i,i,i
Fc1ccc(COc2ccccc2C(=S)N2CCCC2)cc1,-5.4*,i,i,i,i,i,i,i,i
Cc1c(OC(=O)CNC(=O)OC(C)(C)C)ccc2c3c(c(=O)oc12)CCC3,i,·,·,i,i,·,·,·,·
CCCn1cnnc1CNC(=O)C1CCC(=O)N(CCc2cccc(F)c2)C1 (stereo not given),i,i,i,i,i,·,·,·,·
COCCCNC(=O)c1cccc(NC(=O)c2ccccc2)c1,-5.6*,i,i,i,i,83%*,i,i,i
O=C(Nc1cccc2c1CCCC2)c1ccncc1,-8.5*,i,i,i,i,i,i,i,i
CCC1(c2ccc(F)cc2)NC(=O)N(CC(=O)NC2CC2)C1=O (stereo not given),i,i,i,i,i,·,·,·,·
CCC(C)(C)n1nnnc1C(c1cc2cc3c(cc2[nH]c1=O)OCO3)N1CCCCC1 (stereo not given),-5.9*,i,i,i,i,i,i,i,i
CC(C)(C)C(=O)CSc1ncnc2sc3c(c12)CCC3,-9.7*,i,i,i,i,i,i,i,i
COC(=O)c1cc(C#N)c(OC)nc1C,-5.1*,i,i,i,i,i,i,i,i
